Experimental data as given in paper PMC6570502 (Chembiochem : a European journal of chemical biology, 2019).

Molecular target: T1, KDM4A S288G mutant (Homo sapiens, UniProt O75164, S288G)
T1 sequence (O75164 1-1064 S288G): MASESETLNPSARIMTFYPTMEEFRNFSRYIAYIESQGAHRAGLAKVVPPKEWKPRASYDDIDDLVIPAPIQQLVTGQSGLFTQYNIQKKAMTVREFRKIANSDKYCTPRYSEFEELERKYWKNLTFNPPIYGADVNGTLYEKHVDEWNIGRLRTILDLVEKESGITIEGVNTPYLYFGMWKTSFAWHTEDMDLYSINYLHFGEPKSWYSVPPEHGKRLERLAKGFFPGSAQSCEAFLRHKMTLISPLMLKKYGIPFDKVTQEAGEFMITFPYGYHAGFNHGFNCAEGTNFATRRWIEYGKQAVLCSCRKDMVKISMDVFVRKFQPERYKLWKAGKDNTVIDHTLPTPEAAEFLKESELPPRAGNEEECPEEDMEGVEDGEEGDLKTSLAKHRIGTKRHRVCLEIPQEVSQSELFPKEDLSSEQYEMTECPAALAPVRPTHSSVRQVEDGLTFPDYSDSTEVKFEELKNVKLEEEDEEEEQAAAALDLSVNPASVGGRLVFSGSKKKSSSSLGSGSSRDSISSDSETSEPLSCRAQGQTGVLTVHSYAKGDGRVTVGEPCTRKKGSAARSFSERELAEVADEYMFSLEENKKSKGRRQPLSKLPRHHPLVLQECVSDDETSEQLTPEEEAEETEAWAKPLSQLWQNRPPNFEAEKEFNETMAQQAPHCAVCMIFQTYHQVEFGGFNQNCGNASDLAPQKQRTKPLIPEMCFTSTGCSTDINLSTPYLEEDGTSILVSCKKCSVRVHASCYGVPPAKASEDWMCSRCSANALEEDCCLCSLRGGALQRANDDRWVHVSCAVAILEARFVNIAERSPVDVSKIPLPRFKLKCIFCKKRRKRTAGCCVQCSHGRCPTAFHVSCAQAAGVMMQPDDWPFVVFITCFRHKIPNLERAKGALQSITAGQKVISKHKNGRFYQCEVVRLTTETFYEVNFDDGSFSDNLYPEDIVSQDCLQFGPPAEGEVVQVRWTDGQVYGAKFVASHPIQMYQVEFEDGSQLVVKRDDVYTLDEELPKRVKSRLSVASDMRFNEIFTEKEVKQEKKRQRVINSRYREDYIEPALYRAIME
Assay: MALDI demethylase assay, H3K9me3 substrate peptide, S288G mutant
Assay type: biochemical
Summary of the method: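 KDM4A mutant demethylation of H3K9me3 peptide, read by MALDI-MS and expressed as % inhibition of demethylase activity, with wild type and the four active-site mutants run under the same conditions. The 2KG cofactor was cut from the 1 mM of the initial activity assay to 50 μM, about 3–4-fold above the enzymes' 2KG KM. KM came from an FDH/NAD+-coupled NADH fluorescence assay.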

[1] = scaffold test under the optimized assay conditions (50 μM 2KG), Figure S7

O=C(O)c1ccc(O)c2ncccc12 [IOX1, 5-carboxy-8-hydroxyquinone]
inhibition of demethylase activity [1]: inhibited

O=C(O)CNC(=O)C(=O)O [compound 2, N-oxalylglycine]
inhibition of demethylase activity (100 μM compound, 50 μM 2KG, MALDI-MS): significantly inhibited
inhibition of demethylase activity [1]: inhibited
